ARFGAP1 inh = inhibitors of rat ARFGAP1 GAP activity, primary screen, biochemical, fluorescence polarization, GDP tracer; ADP-ribosylation factor GTPase-activating protein 1 (Rattus norvegicus), Q62848; Arfgap1-stimulated ARF1 GTP hydrolysis, GDP FP detection; inhibition, % at 16.5 µM; 0.26% of 360,000 active;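 active means inhibition above a per-plate limit, mean inhibition of low control wells plus 3 SD, cut at about 25% in these data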;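 further: 0% = DMSO wells with enzyme and 100% = wells lacking Arfgap1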
Target sequence (Q62848 1-136 limits assumed): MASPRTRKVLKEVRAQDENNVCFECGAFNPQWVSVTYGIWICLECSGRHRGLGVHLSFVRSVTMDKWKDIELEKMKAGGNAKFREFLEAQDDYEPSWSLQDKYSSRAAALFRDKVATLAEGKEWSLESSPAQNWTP
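Material – truncated rat Arfgap1 GAP domain · Buffer or medium – HEPES-based buffer, pH 7.5 · Reagent – human ARF1(Δ1-17)-GTP substrate · Dosing – 16.5 µM single point, 1.26% DMSO · Schedule – GTP hydrolysis reaction 2 h at 25 °C · Technique – GDP detection by fluorescence polarization · Benchmarks – No-Arfgap1 wells (100%) versus DMSO full-reaction wells (0%) · Repeats – single replicate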
ASAP1 GAP inh = inhibitors of human ASAP1 ArfGAP activity, primary screen, biochemical, fluorescence polarization; Arf-GAP with SH3 domain, ANK repeat and PH domain-containing protein 1 (Homo sapiens), …; ASAP1-stimulated ARF1 GTP hydrolysis, GDP FP detection; inhibition, % at 16.5 µM; 0.19% of 360,000 active; AID 624377, 2012; in the data active means inhibition above about 25%;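 further: 0% = vehicle with enzyme and substrate and 100% = no enzyme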
Target sequence (Q9ULH1 325-724 limits assumed): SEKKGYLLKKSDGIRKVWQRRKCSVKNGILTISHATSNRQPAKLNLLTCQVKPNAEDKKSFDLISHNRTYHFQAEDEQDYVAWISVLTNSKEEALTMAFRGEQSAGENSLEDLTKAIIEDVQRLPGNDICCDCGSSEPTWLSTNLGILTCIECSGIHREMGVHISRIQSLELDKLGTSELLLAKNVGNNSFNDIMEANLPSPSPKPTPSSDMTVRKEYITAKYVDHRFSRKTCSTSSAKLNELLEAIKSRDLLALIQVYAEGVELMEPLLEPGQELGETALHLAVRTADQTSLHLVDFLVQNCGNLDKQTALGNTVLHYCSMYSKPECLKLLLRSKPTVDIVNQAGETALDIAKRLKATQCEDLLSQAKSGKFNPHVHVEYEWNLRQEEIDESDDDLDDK
SMARCA2 activ = SMARCA2 (BRM) function activators, primary screen, cell-based, luminescence, high throughput; MG213 cells, MMTV-luciferase reporter, dexamethasone, overnight; activation, % at 9.1 µM; 1% of 370,000 active; AID 652017, 2013; in the data active means activation above about 7.8%;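 further: 0% = vehicle wells and 100% = reference activator wells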
esBAF inh = Bmi1 luciferase reporter increase in mESCs, primary screen, esBAF inhibitor project, mouse ES cells, Bmi1 luciferase knock-in, single point. 24 h; 100% = twice the neutral-well signal. reporter increase, % at 12.5 µM. 2% of 350,000 active. AID 602393, 2012; in the data active means activation above about 40%; inconclusive means no clear call, values can overlap the other calls;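 further: 0% = median of the plate's neutral control wells and 100% = double that signal; a rise in the Bmi1 reporter signal indicates esBAF inhibition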
The depositor's hits bear a star; ? = inconclusive; nt = no result given. A selection: hits, their analogues and other compounds. The true share with any hit is near 2.6%.

SMILES	ARFGAP1 inh	ASAP1 GAP inh	SMARCA2 activ	esBAF inh
O=C1c2ccccc2NC(c2ccc(-c3cccc(F)c3)o2)N1O (configuration not stated)	-4	-21	6	84*
CC(C)C(=O)Nc1ccc2c(c1)C(=O)N(C)[C@@H]1CC[C@@H](CC(=O)O)O[C@@H]1CO2	nt	nt	nt	-3
O=C(N[C@H]1CC[C@@H](CCNC(=O)c2cnccn2)O[C@@H]1CO)c1ccc2c(c1)OCO2	nt	nt	nt	4
c1ccc(NC2=Nc3ccccc3CC2)cc1	0	8	1	46*
Cc1ccc2c(COC(=O)c3ccccc3Cl)cc(=O)oc2c1	-8	-4	3	71*
Cc1ccc2oc(-c3cccc(NC(=O)C4CCCO4)c3)nc2c1 (configuration not stated)	6	17	1	79*
COc1cc(C(F)(F)F)ccc1C(=O)NCCc1ccco1	-7	2	-4	60*
O=C(N/N=C\c1cc2c(cc1Cl)OCO2)c1cccs1	-2	-5	2	53*
CCOc1ccc(-c2nnc(SCC(=O)N3CCCC3)o2)cc1	-10	-9	0	53*
O=C(CCN1C(=O)/C(=C/c2ccccc2)SC1=S)NNC(=O)c1ccncc1	13	10	2	nt
CO[C@@H]1CN(C)C(=O)c2ccc(NS(C)(=O)=O)cc2OC[C@@H](C)N(C(=O)C2CCCCC2)C[C@H]1C	nt	nt	nt	-3
CC(CC(=O)Nc1nc2ccccc2[nH]1)c1ccccc1 (configuration not stated)	-6	-2	5	70*
C[C@H]1CN([C@@H](C)CO)C(=O)Cc2cc(NS(=O)(=O)c3ccc(F)cc3)ccc2O[C@@H]1CN(C)S(=O)(=O)c1cn(C)cn1	nt	nt	nt	0
Cn1nccc1C(=O)OCC(=O)Nc1nc(-c2ccccc2)cs1	4	7	5	nt
O=C(C[C@H]1C=C[C@@H](NC(=O)CC2CC2)[C@@H](CO)O1)NCc1ccc(Cl)cc1	nt	nt	nt	1
COc1ccc2c(c1)oc1c(SCc3nc4ccccc4[nH]3)nc(C)nc12	5	5	5	68*
Cc1ccccc1Cn1nnc(-c2ccc3c(c2)OCO3)n1	-7	7	2	51*
O=C(Cc1ccccc1)Nc1ccc(NC(=O)c2ccccc2)nc1	-1	-10	4	56*
Nc1c(Cl)ncnc1N/N=C/c1ccc(O)cc1	1	2	1	1
Cc1cc(C)n(CC(C)NC(=O)c2cc(COc3ccc(F)c(F)c3)on2)n1 (configuration not stated)	0	-5	5	62*
Cc1ccc(NC(=O)NCCN2C(=O)C3C4C=CC(C4)C3C2=O)cc1 (configuration not stated)	-22	-2	3	20
C/C(=N/Nc1ccc([N+](=O)[O-])cc1)c1c[nH]c2ccccc12	13	13	0	58*
Cc1ccc(NC(=O)c2cc(-c3ccco3)on2)cc1C	-2	-5	6	47*
O=C(Nc1cccc(Cl)c1)c1ccc(OC(=S)N2CCOCC2)cc1	3	5	0	nt
COc1cccc(Nc2nn3c(=O)c4ccccc4nc3s2)c1	nt	nt	nt	69*
SMILES	ARFGAP1 inh	ASAP1 GAP inh	SMARCA2 activ	esBAF inh
O=C(N[C@H]1CC[C@@H](CCn2cc(-c3ccccn3)nn2)O[C@@H]1CO)c1ccncc1	nt	nt	nt	-7
Cc1ccc(NC(=O)c2ccccc2F)c(NC(=O)c2ccccc2F)c1	8	4	7	58*
COC(=O)C[C@H]1CC[C@H]2[C@@H](COC[C@@H](O)CN2C(=O)Nc2cccc(F)c2)O1	nt	nt	nt	50*
CN(C)c1ccc(CNc2nc3ccccc3n2C)cc1	5	0	-2	48*
COc1ccc(-c2nc(-c3ccccc3OC)no2)cc1OC	16	3	4	55*
COc1ccc(/C=N/NC(=O)CN(C2=NS(=O)(=O)c3ccccc32)c2ccccc2)cc1	-8	-9	-4	-4
Cc1cn(-c2ccc(Br)cc2)[nH]c1=O	15	7	3	52*
CO[C@@H]1CN(C)C(=O)c2cc(NC(=O)C3CC3)ccc2OC[C@H](C)N(CCc2ccccc2)C[C@H]1C	nt	nt	nt	10
COCC#Cc1ccc2c(c1)O[C@H](CN(C)CC1CC1)[C@H](C)CN([C@@H](C)CO)S2(=O)=O	nt	nt	nt	0
CCOC(=O)Cn1c(C(=O)OCC)cc2sccc21	11	1	-4	4
CCOc1ccc(/C(O)=C2/C(=O)C(=O)N(CCCn3ccnc3)C2c2cccs2)cc1Cl (configuration not stated)	-13	-5	-1	56*
N=c1c2c3c(sc2nc2n1CCCCC2)CCCCC3	2	-2	3	48*
OCc1cccc(-c2csc(C(O)c3ccccc3)n2)c1 (configuration not stated)	-6	9	0	41*
CCNC(=O)[C@H]1[C@H](CO)[C@H]2Cn3c(ccc(-c4ccccc4F)c3=O)[C@H]2N1CC1CC1	nt	nt	nt	-2
C[C@@H]1CN([C@@H](C)CO)C(=O)Cc2cc(NS(=O)(=O)c3ccccc3)ccc2O[C@@H]1CN(C)Cc1ccc(C(=O)O)cc1	nt	nt	nt	3
O=C(NC1CCCCCCC1)c1ccccc1O	7	3	4	92*
Cc1ccc(S(=O)(=O)N[C@@H]2CC[C@@H](CCNC(=O)Nc3ccc(Cl)cc3)O[C@@H]2CO)cc1	nt	nt	nt	2
O=C(N/N=C/c1ccco1)c1cc(-c2ccc3ccccc3c2)n[nH]1	8	-7	4	60*
Cc1ccc(-c2csc(NC(=O)c3ccco3)n2)cc1C	8	9	2	47*
COc1ccc(/C=N/NC(=O)c2ccccc2OCc2ccccc2)c(OC)c1	-14	-4	-1	-5
O=C(Nc1ccccc1)NC1CCCCC1	-10	-20	0	46*
C/C(=N\NC(=O)c1ccc(Br)cc1)c1ccccc1	13	15	2	47*
Cn1cc(C(=O)C(=O)NCCc2ccccc2)c2ccccc21	2	16	0	4
C[C@H]1CN([C@@H](C)CO)C(=O)c2cccc(NC(=O)C3CCCCC3)c2O[C@H]1CN(C)S(=O)(=O)c1cccs1	nt	nt	nt	2
COc1ccc2cc3cc(C(=O)NCC4CCCO4)oc3nc2c1 (configuration not stated)	10	-8	-3	55*
SMILES	ARFGAP1 inh	ASAP1 GAP inh	SMARCA2 activ	esBAF inh
Cc1ccc(S(=O)(=O)N(C)C[C@H]2Oc3c(NC(=O)NC(C)C)cccc3C(=O)N([C@@H](C)CO)C[C@@H]2C)cc1	nt	nt	nt	1
O=C(NCCCc1ccccc1)c1ccc([N+](=O)[O-])cc1Cl	9	-6	1	38
NC(=O)c1c(NC(=O)c2ccco2)sc2c1CCC2	-3	16	3	103*
CCOC(=O)c1c(C)[nH]c(N=Nc2ccccc2Cl)c1C	-16	2	0	64*
C[C@@H]1CN([C@H](C)CO)C(=O)c2cc(NC(=O)Cc3ccccc3)ccc2O[C@@H]1CN(C)Cc1ccc(-c2ccccc2)cc1	nt	nt	nt	-4
CCOc1ccc(/C=N/n2c(C)nnc2C)cc1OC	4	-2	2	nt
O=C(Nc1cccc(Cl)c1)c1csc([C@H]2C[C@H](O)[C@@H](CO)O2)n1	1	-6	4	65*
CCOCCCn1c(SCC(=O)Nc2cccc(OC)c2)nc2ccccc2c1=O	0	-7	-2	10
